Among the data in ChEMBL document CHEMBL1137257, “Synthesis and evaluation of thiazepines as interleukin-1beta converting enzyme (ICE) inhibitors” (Bioorg Med Chem Lett, 2006) are IC50 and Selectivity ratio values, retold here.

SMILES strings stand for the structures.

In one assay the target is T1, Caspase-3 (Homo sapiens, UniProt P42574).
T1 sequence (P42574 whole entry): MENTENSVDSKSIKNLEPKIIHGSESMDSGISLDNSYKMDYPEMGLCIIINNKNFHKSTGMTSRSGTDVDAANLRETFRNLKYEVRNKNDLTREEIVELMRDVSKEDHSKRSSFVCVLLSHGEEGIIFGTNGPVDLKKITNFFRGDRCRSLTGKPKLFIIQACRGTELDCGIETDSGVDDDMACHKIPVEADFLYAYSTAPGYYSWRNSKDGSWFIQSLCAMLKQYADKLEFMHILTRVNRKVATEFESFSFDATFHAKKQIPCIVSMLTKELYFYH
The assay is described as follows: Inhibition of Caspase 3. Put shortly:
(§1)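 Isolated enzymes (ICE, caspase-3, caspase-8) were assayed with fluorogenic substrates following the supplier's kit protocol. Cleavage was followed for 30 min at 37 °C by fluorescence (excitation 390 nm, emission 460 nm). IC50 was calculated as [I]/((Vo/Vi) − 1) from the initial velocities with (Vi) and without (Vo) inhibitor.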

The target of another assay is Caspase-8 (Homo sapiens, UniProt Q14790). Kind of assay: Inhibition of Caspase 8. Put shortly: as §1
In a further assay the target is T2, Caspase-1 (Homo sapiens, UniProt P29466).
T2 sequence (P29466 whole entry): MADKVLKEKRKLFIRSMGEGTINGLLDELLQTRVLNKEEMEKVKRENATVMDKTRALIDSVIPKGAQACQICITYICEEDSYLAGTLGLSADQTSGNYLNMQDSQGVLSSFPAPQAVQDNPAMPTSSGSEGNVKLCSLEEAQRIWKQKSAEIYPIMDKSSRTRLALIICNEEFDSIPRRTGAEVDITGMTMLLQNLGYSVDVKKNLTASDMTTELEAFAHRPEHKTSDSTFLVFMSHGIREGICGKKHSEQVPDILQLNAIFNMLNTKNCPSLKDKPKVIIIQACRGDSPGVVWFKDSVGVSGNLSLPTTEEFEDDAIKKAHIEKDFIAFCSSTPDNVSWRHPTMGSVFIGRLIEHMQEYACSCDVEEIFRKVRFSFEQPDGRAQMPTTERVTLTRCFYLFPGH
Kind of assay: Inhibition of ICE. Put shortly:
as §1

For another assay, the species on record is Homo sapiens. The assay is described as follows: Selectivity for ICE over Caspase 8.
A further assay deals with THP-1. Kind of assay: Inhibition of LPS-induced ILbeta1 release in human THP1 cells. It counts as functional, cell-based. In outline: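 Human monocytic THP-1 cells (2 × 10⁶/ml, RPMI 1640) were preincubated 15 min with or without compound added as DMSO solutions, with test concentrations starting at 1 nM. Cells were then stimulated with LPS for 4 h and centrifuged. Inhibition of IL-1β production was measured.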

Caspase-8, sequence (Q14790 217-374 limits assumed): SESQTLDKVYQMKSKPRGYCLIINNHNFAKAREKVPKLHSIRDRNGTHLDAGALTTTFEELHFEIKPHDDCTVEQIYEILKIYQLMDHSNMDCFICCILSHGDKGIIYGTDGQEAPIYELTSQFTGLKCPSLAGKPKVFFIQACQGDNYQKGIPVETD
Caspase-8, sequence (Q14790 385-479 limits assumed): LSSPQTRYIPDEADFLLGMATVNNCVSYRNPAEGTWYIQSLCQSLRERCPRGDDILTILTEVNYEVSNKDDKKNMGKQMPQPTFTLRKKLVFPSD

As to `O=C(CN1CCS(=O)(=O)C[C@H](NC(=O)c2ccccc2)C1=O)N[C@H]1CC(=O)OC1O` (some centres undefined), the half-inhibitory concentration (IC50) is > 10 µM at Caspase-3, > 10 µM on Caspase-8, 2.3 µM on Caspase-1 and 3.2 µM in the assay on THP-1. Also, in the assay filed under Homo sapiens, the Selectivity ratio was > 100.
`O=C(CN1CCSC[C@H](NC(=O)c2ccc3ccccc3c2)C1=O)N[C@H]1CC(=O)OC1O` (some centres undefined): the IC50 on Caspase-3 was > 10 µM; at Caspase-8, 9.4 µM; at Caspase-1, 0.03 µM; in the assay on THP-1 it was 0.48 µM. The Selectivity ratio in the assay filed under Homo sapiens was > 100.
On to `O=C(CN1CCS(=O)(=O)C[C@H](NC(=O)c2cccc(C(F)(F)F)c2)C1=O)N[C@H]1CC(=O)OC1O` (some centres undefined), for which the Selectivity ratio in the assay filed under Homo sapiens is > 100. The same molecule returned an IC50 in the assay on THP-1 of 3.4 µM.
With `O=C(CN1CCSC[C@H](NC(=O)c2ccccc2)C1=O)N[C@H]1CC(=O)OC1O` (some centres undefined), the IC50 against Caspase-3 was > 10 µM; against Caspase-8, 5.2 µM; on Caspase-1, 0.35 µM; with THP-1, 1.7 µM. In addition, the Selectivity ratio in the assay listed under Homo sapiens was > 100.
For `O=C(CN1CCS(=O)(=O)C[C@H](NC(=O)c2cc3ccccc3s2)C1=O)N[C@H]1CC(=O)OC1O` (some centres undefined) the same measures were > 10 µM, 8.5 µM, 0.32 µM, 1.7 µM and > 100.
For `O=C(CN1CCS(=O)(=O)C[C@H](NC(=O)c2nccc3ccccc23)C1=O)N[C@H]1CC(=O)OC1O` (some centres undefined) the same measures were > 10 µM, 5 µM, 0.13 µM, 1.4 µM and > 100.
For the molecule `O=C(CN1CCS(=O)(=O)C[C@H](NC(=O)c2ccc3ccccc3c2)C1=O)N[C@H]1CC(=O)OC1O` (some centres undefined), the IC50 was > 10 µM at Caspase-3, > 10 µM against Caspase-8, 0.15 µM against Caspase-1 and 1.1 µM in the assay on THP-1. In the assay filed under Homo sapiens, the Selectivity ratio was > 100.
Consider `CCO[C@@H]1OC(=O)C[C@@H]1NC(=O)[C@@H]1CCCN2C(=O)CC[C@H](NC(=O)c3nccc4ccccc34)C(=O)N12` [PRALNACASAN], for which the IC50 against Caspase-3 was found to be 1.3 µM; with THP-1, 0.19 µM.
Consider `O=C(CN1CCSC[C@H](NC(=O)c2cc3ccccc3s2)C1=O)N[C@H]1CC(=O)OC1O` (some centres undefined), for which the IC50 was > 10 µM against Caspase-3, 9.5 µM against Caspase-8, 0.08 µM on Caspase-1 and 0.64 µM in the assay with THP-1. Further, in the assay listed under Homo sapiens, the Selectivity ratio was > 100.
The corresponding values for `O=C(CN1CCSC[C@H](NC(=O)c2cccc(C(F)(F)F)c2)C1=O)N[C@H]1CC(=O)OC1O` (some centres undefined) are > 10 µM, > 10 µM, 0.15 µM, 1 µM and > 100.
For `O=C(CN1CCSC[C@H](NC(=O)c2nccc3ccccc23)C1=O)N[C@H]1CC(=O)OC1O` (some centres undefined) the same measures were > 10 µM, 7 µM, 0.07 µM, 0.73 µM and > 100.
